# Experimental data as given in ChEMBL document CHEMBL4266027, “Cyanobufalins: Cardioactive Toxins from Cyanobacterial Blooms” (J Nat Prod, 2018).
# Assays:
# Format in all cases: cell-based
# Cardiac muscle cell [1] = assay: Toxicity in human inducible pluripotent stem cell derived cardiomyocytes assessed as change in beating amplitude at 0.32 nM after 8 mins; conditions: 0.00032 µM
# In short: (§1)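 Human iPSC-derived cardiomyocytes (Cor.4U) were grown to stable beating cultures and monitored by impedance in real time with 20 s recordings. Compounds were given as a dilution series from 0.32 nM to 5 μM, dosed twice 24 h apart, with monitoring over 48 h. Beating amplitude was taken from each negative peak to the following positive peak and reported as % change.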
# Cardiac muscle cell [2] = assay: Toxicity in human inducible pluripotent stem cell derived cardiomyocytes assessed as change in beating amplitude at 0.32 nM after 33 mins; conditions: 0.55 h, 0.00032 µM; in short: as §1
# Cardiac muscle cell [3] = assay: Toxicity in human inducible pluripotent stem cell derived cardiomyocytes assessed as change in beating amplitude at 0.32 nM after 66 mins; conditions: 1.1 h, 0.00032 µM; in short: as §1
# Cardiac muscle cell [4] = assay: Toxicity in human inducible pluripotent stem cell derived cardiomyocytes assessed as change in beating amplitude at 0.32 nM after 4 hrs; conditions: 0.00032 µM; in short: as §1
# Cardiac muscle cell [5] = assay: Toxicity in human inducible pluripotent stem cell derived cardiomyocytes assessed as change in beating amplitude at 0.32 nM after 12 hrs; conditions: 0.00032 µM; in short: as §1
# Cardiac muscle cell [6] = assay: Toxicity in human inducible pluripotent stem cell derived cardiomyocytes assessed as change in beating amplitude at 0.32 nM after 24 hrs; conditions: 0.00032 µM; in short: as §1
# Cardiac muscle cell [7] = assay: Toxicity in human inducible pluripotent stem cell derived cardiomyocytes assessed as change in beating amplitude at 0.32 nM after 36 hrs; conditions: 0.00032 µM; in short: as §1
# Cardiac muscle cell [8] = assay: Toxicity in human inducible pluripotent stem cell derived cardiomyocytes assessed as change in beating amplitude at 0.32 nM after 48 hrs; conditions: 0.00032 µM; in short: as §1
# Cardiac muscle cell [9] = assay: Toxicity in human inducible pluripotent stem cell derived cardiomyocytes assessed as change in beating amplitude at 1.6 nM after 33 mins; conditions: 0.55 h, 0.0016 µM; in short: as §1
# Cardiac muscle cell [10] = assay: Toxicity in human inducible pluripotent stem cell derived cardiomyocytes assessed as change in beating amplitude at 1.6 nM after 66 mins; conditions: 1.1 h, 0.0016 µM; in short: as §1
# Cardiac muscle cell [11] = assay: Toxicity in human inducible pluripotent stem cell derived cardiomyocytes assessed as change in beating amplitude at 1.6 nM after 4 hrs; conditions: 0.0016 µM; in short: as §1
# Cardiac muscle cell [12] = assay: Toxicity in human inducible pluripotent stem cell derived cardiomyocytes assessed as change in beating amplitude at 1.6 nM after 12 hrs; conditions: 0.0016 µM; in short: as §1
# Cardiac muscle cell [13] = assay: Toxicity in human inducible pluripotent stem cell derived cardiomyocytes assessed as change in beating amplitude at 1.6 nM after 24 hrs; conditions: 0.0016 µM; in short: as §1
# Cardiac muscle cell [14] = assay: Toxicity in human inducible pluripotent stem cell derived cardiomyocytes assessed as change in beating amplitude at 1.6 nM after 36 hrs; conditions: 0.0016 µM; in short: as §1
# Cardiac muscle cell [15] = assay: Toxicity in human inducible pluripotent stem cell derived cardiomyocytes assessed as change in beating amplitude at 1.6 nM after 48 hrs; conditions: 0.0016 µM; in short: as §1
# Cardiac muscle cell [16] = assay: Toxicity in human inducible pluripotent stem cell derived cardiomyocytes assessed as change in beating amplitude at 8 nM after 33 mins; conditions: 0.55 h, 0.008 µM; in short: as §1
# Cardiac muscle cell [17] = assay: Toxicity in human inducible pluripotent stem cell derived cardiomyocytes assessed as change in beating amplitude at 8 nM after 66 mins; conditions: 1.1 h, 0.008 µM
# In short: (§2)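 Cor.4U hiPSC-derived cardiomyocytes grown to stable beating cultures, then monitored by impedance in RTCA Cardio plates with 20 s recordings. Compounds tested as a dilution series from 0.32 nM to 5 μM, dosed twice 24 h apart, followed over 48 h. Beating amplitude is taken from each negative peak to the next positive peak and reported as percent change.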
# Cardiac muscle cell [18] = assay: Toxicity in human inducible pluripotent stem cell derived cardiomyocytes assessed as change in beating amplitude at 8 nM after 4 hrs; conditions: 0.008 µM; in short: as §2
# Cardiac muscle cell [19] = assay: Toxicity in human inducible pluripotent stem cell derived cardiomyocytes assessed as change in beating amplitude at 8 nM after 12 hrs; conditions: 0.008 µM; in short: as §1
# Cardiac muscle cell [20] = assay: Toxicity in human inducible pluripotent stem cell derived cardiomyocytes assessed as change in beating amplitude at 8 nM after 24 hrs; conditions: 0.008 µM; in short: as §1
# Cardiac muscle cell [21] = assay: Toxicity in human inducible pluripotent stem cell derived cardiomyocytes assessed as change in beating amplitude at 40 nM after 33 mins; conditions: 0.55 h, 0.04 µM; in short: as §1
# Cardiac muscle cell [22] = assay: Toxicity in human inducible pluripotent stem cell derived cardiomyocytes assessed as change in beating amplitude at 40 nM after 66 mins; conditions: 1.1 h, 0.04 µM; in short: as §1
# Cardiac muscle cell [23] = assay: Toxicity in human inducible pluripotent stem cell derived cardiomyocytes assessed as change in beating amplitude at 1.6 nM after 8 mins; conditions: 0.0016 µM; in short: as §1
# Cardiac muscle cell [24] = assay: Toxicity in human inducible pluripotent stem cell derived cardiomyocytes assessed as change in beating amplitude at 8 nM after 8 mins; conditions: 0.008 µM; in short: as §2
# Cardiac muscle cell [25] = assay: Toxicity in human inducible pluripotent stem cell derived cardiomyocytes assessed as change in beating amplitude at 40 nM after 8 mins; conditions: 0.04 µM; in short: as §1
# Cardiac muscle cell [26] = assay: Toxicity in human inducible pluripotent stem cell derived cardiomyocytes assessed as increase in beating amplitude at >= 40 nM up to 48 hrs; in short: as §2
# Cardiac muscle cell [27] = assay: Toxicity in human inducible pluripotent stem cell derived cardiomyocytes assessed as increase in beating amplitude at 8 nM up to 48 hrs; conditions: 0.008 µM; in short: as §2
smiles,measurement,setting,value
CC1(C)[C@@H](OC(N)=O)C=C[C@]2(C=O)[C@H]3CC[C@]4(C)[C@@H](c5ccc(=O)oc5)[C@@H](Cl)C[C@]4(O)C3=CC[C@@H]12,Activity,Cardiac muscle cell [1],-2.7%
same,Activity,Cardiac muscle cell [2],0.7%
same,Activity,Cardiac muscle cell [3],-1.9%
same,Activity,Cardiac muscle cell [4],19%
same,Activity,Cardiac muscle cell [5],23%
same,Activity,Cardiac muscle cell [6],30%
same,Activity,Cardiac muscle cell [7],57%
same,Activity,Cardiac muscle cell [8],30%
same,Activity,Cardiac muscle cell [9],-2.1%
same,Activity,Cardiac muscle cell [10],2.6%
same,Activity,Cardiac muscle cell [11],9.7%
same,Activity,Cardiac muscle cell [12],3.3%
same,Activity,Cardiac muscle cell [13],2.8%
same,Activity,Cardiac muscle cell [14],11%
same,Activity,Cardiac muscle cell [15],-20%
same,Activity,Cardiac muscle cell [16],7.5%
same,Activity,Cardiac muscle cell [17],14%
same,Activity,Cardiac muscle cell [18],-19%
same,Activity,Cardiac muscle cell [19],-18%
same,Activity,Cardiac muscle cell [20],-59%
same,Activity,Cardiac muscle cell [21],13%
same,Activity,Cardiac muscle cell [22],-94%
same,Activity,Cardiac muscle cell [23],-1.9%
same,Activity,Cardiac muscle cell [24],3.9%
same,Activity,Cardiac muscle cell [25],2.6%
same,Activity,Cardiac muscle cell [26],Toxic
same,Activity,Cardiac muscle cell [27],Toxic
